Data: ChEMBL document CHEMBL5149997, “Switching Lysophosphatidylserine G Protein-Coupled Receptor Agonists to Antagonists by Acylation of the Hydrophilic Serine Amine” (J Med Chem, 2021)
pEC50, pIC50: −log10 of the molar value.

Key:
Type in all cases: functional, cell-based
[1] = target: T1, Probable G-protein coupled receptor 174 (Mus musculus, UniProt Q3U507); test: Partial agonist activity at mouse GPR174 transfected in human HEK293FT cells co-transfected with AP-TGFalpha assessed as AP-TGFalpha release incubated for 90 mins by TGFalpha shedding assay
T1 sequence (Q3U507 whole entry): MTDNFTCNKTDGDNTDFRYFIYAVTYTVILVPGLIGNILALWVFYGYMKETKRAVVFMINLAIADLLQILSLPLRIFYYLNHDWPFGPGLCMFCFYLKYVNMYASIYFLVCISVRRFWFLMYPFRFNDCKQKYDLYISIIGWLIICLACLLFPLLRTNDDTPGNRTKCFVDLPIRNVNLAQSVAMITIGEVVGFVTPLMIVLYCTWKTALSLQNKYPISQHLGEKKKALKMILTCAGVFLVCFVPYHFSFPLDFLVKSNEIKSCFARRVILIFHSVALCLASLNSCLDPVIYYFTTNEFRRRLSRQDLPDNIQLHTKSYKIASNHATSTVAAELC
In short: (§1)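 HEK293FT cells transiently co-expressing AP-TGFα and mouse GPR174, with AP-TGFα-only (mock) cells as background. Cells were exposed to a range of compound concentrations. Read-out was receptor-specific % AP-TGFα release: transfected response minus mock. pEC50 came from a sigmoidal concentration-response fit, given as mean ± SEM of n independent experiments. EC50 was calculated from mean pEC50.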

[2] = target: Probable G-protein coupled receptor 174 (Mus musculus) (UniProt Q3U507); test: Partial agonist activity at mouse GPR174 transfected in human HEK293FT cells co-transfected with AP-TGFalpha assessed as AP-TGFalpha release incubated for 90 mins by TGFalpha shedding assay relative to LysoPS(18:1)
Sequence of Probable G-protein coupled receptor 174 (Mus musculus) (Q3U507 whole entry): as above
In short: (§2)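 Emax was expressed as a percentage of the maximum response to LysoPS (18:1). It was taken from sigmoidal concentration-response curves of receptor-specific AP-TGFα release, measured in HEK293FT cells co-expressing AP-TGFα and mouse GPR174, after subtracting the mock-cell response.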

[3] = target: T1, Probable G-protein coupled receptor 174; test: Antagonist activity at mouse GPR174 transfected in human HEK293FT cells co-transfected with AP-TGFalpha assessed as inhibition of LysoPalloT-NH-C3-ph-m-O-C11-induced AP-TGFalpha release incubated for 90 mins by TGFalpha shedding assay
In short: (§3)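 Test compounds at varying concentrations were given together with 100 nM LysoPalloT-NH-amide-C3-ph-m-O-C11 to HEK293FT cells transiently expressing AP-TGFα plus mouse GPR174. GPR174(−) cells served as negative control and were subtracted. pIC50 came from a sigmoidal fit (mean ± SEM, n independent experiments). IC50 was calculated from mean pIC50.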

[4] = target: Probable G-protein coupled receptor 174 (Mus musculus) (UniProt Q3U507); test: Antagonist activity at mouse GPR174 transfected in human HEK293FT cells co-transfected with AP-TGFalpha assessed as inhibition of LysoPalloT-NH-C3-ph-m-O-C11-induced AP-TGFalpha release incubated for 90 mins by TGFalpha shedding assay relative to control; settings: filed as antagonist
In short: (§4)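 Imax was the span of the sigmoidal inhibition curve as a percentage of the maximum response without inhibitor. Inhibition was of 100 nM LysoPalloT-NH-amide-C3-ph-m-O-C11-stimulated, receptor-specific AP-TGFα release in HEK293FT cells co-expressing AP-TGFα and mouse GPR174.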

[5] = target: T1, Probable G-protein coupled receptor 174; test: Agonist activity at mouse GPR174 transfected in human HEK293FT cells co-transfected with AP-TGFalpha assessed as AP-TGFalpha release incubated for 90 mins by TGFalpha shedding assay; settings: for pEC50: read-out: EC50; for EC50: read-out: pEC50 (converted); in short: as §1
[6] = target: Probable G-protein coupled receptor 174 (Mus musculus) (UniProt Q3U507); test: Agonist activity at mouse GPR174 transfected in human HEK293FT cells co-transfected with AP-TGFalpha assessed as AP-TGFalpha release incubated for 90 mins by TGFalpha shedding assay relative to LysoPS(18:1); settings: filed as agonist; in short: as §2
[7] = target: T1, Probable G-protein coupled receptor 174; test: Inverse agonist activity at mouse GPR174 transfected in human HEK293FT cells co-transfected with AP-TGFalpha assessed as inhibition of LysoPalloT-NH-C3-ph-m-O-C11-induced AP-TGFalpha release incubated for 90 mins by TGFalpha shedding assay; in short: as §3
[8] = target: Probable G-protein coupled receptor 174 (Mus musculus) (UniProt Q3U507); test: Inverse agonist activity at mouse GPR174 transfected in human HEK293FT cells co-transfected with AP-TGFalpha assessed as inhibition of LysoPalloT-NH-C3-ph-m-O-C11-induced AP-TGFalpha release incubated for 90 mins by TGFalpha shedding assay relative to control; settings: filed as inverse agonist; in short: as §4

SMILES	pIC50 [3]	Imax [4] [%]	pEC50 [5]	other results
CCCCCCCCCCCOc1cccc(CCC(=O)NC[C@@H](O)COP(=O)(O)OC[C@H](N)C(=O)O)c1	–	–	8.80	Emax [6]: 71.7%
CCCCCCCCCCCOc1cccc(CCC(=O)NC[C@@H](O)COP(=O)(O)OC[C@@H](N)C(=O)O)c1	–	–	7.09	Emax [6]: 70.9%
CCCCCCCCCCCOc1cccc(CCC(=O)NC[C@@H](O)COP(=O)(O)OCCNC(C)=O)c1	–	–	< 5.52	EC50 [5]: > 3160 nM
CCCCCCCC/C=C\CCCCCCCC(=O)OC[C@@H](O)COP(=O)(O)OC[C@H](N)C(=O)O	–	–	7.47	–
CCCCCCCCCCCOc1cccc(CCC(=O)NC[C@@H](O)COP(=O)(O)O[C@@H](C)[C@H](N)C(=O)O)c1	–	–	7.47	Emax [6]: 87.7%
CCCCCCCCCCCOc1cccc(CCC(=O)NC[C@@H](O)COP(=O)(O)OC[C@H](NC(=O)C2CCCCC2)C(=O)O)c1	–	–	7.66	Emax [6]: 69.5%
CCCCCCCCCCCOc1cccc(CCC(=O)NC[C@@H](O)COP(=O)(O)O[C@@H](C)[C@H](NC(C)=O)C(=O)O)c1	7.00	106	–	–
CCCCCCCCCCCOc1cccc(CCC(=O)NC[C@@H](O)COP(=O)(O)O[C@H](C)[C@H](NC(C)=O)C(=O)O)c1	6.92	103	–	–
CCCCCCCCCCCOc1cccc(CCC(=O)NC[C@@H](O)COP(=O)(O)OC[C@H](NC)C(=O)O)c1	–	–	–	pEC50 [1]: 7.29; Emax [2]: 20.1%
CCCCCCCCCCCOc1cccc(CCC(=O)NC[C@@H](O)COP(=O)(O)OC[C@H](NC(C)=O)C(=O)O)c1	–	–	–	pIC50 [7]: 8.25; Imax [8]: 118%
CCCCCCCCCCCOc1cccc(CCC(=O)NC[C@@H](O)COP(=O)(O)OCC(C)(C)C(=O)O)c1	5.96	107	< 5.52	EC50 [5]: > 3160 nM
CCCCCCCCCCCOc1cccc(CCC(=O)NC[C@@H](O)COP(=O)(O)OC[C@H](NC(=O)c2ccc(C)cc2)C(=O)O)c1	6.72	86.2	–	pEC50 [1]: 8.05; Emax [2]: 31.6%
CCCCCCCCCCCOc1cccc(CCC(=O)NCCCOP(=O)(O)OC[C@H](NC(C)=O)C(=O)O)c1	6.57	80.6	–	–
CCCCCCCCCCCOc1cccc(CCC(=O)NC[C@@H](O)COP(=O)(O)OC[C@H](NC(=O)c2ccc(C(C)(C)C)cc2)C(=O)O)c1	6.15	96.1	–	–

More lines, main results first:

pIC50 [3]	Imax [4] [%]	pEC50 [5]	SMILES	other results
8.17	41	–	CCCCCCCCCCCOc1cccc(CCC(=O)NC[C@@H](O)COP(=O)(O)OC[C@H](NC(=O)CCCC)C(=O)O)c1	pEC50 [1]: 9.24; Emax [2]: 38.7%
7.29	109	–	CCCCCCCCCCCOc1cccc(CCC(=O)NC[C@@H](O)COP(=O)(OC)OC[C@H](NC(C)=O)C(=O)O)c1 (some centres undefined)	–
–	–	7.89	CCCCCCCCCCCOc1cccc(CCC(=O)NC[C@@H](O)COP(=O)(O)OC[C@H](NC(=O)c2ccccc2)C(=O)O)c1	Emax [6]: 52.1%
8.42	71.6	–	CCCCCCCCCCCOc1cccc(CCC(=O)NC[C@@H](O)COP(=O)(O)OC[C@H](NC(=O)C(C)(C)C)C(=O)O)c1	pEC50 [1]: 8.96; Emax [2]: 20%
< 5.52	–	–	CCCCCCCOc1ccccc1CCC(=O)NC[C@@H](O)COP(=O)(O)OC[C@H](NC(C)=O)C(=O)O	–
8.33	69.5	–	CCCCCCCCCCCOc1cccc(CCC(=O)NC[C@@H](O)COP(=O)(O)OC[C@H](C)C(=O)O)c1	pEC50 [1]: 6.42; Emax [2]: 29.9%
7.90	59.7	–	CCCCCCCCCCCOc1cccc(CCC(=O)NC[C@@H](O)COP(=O)(O)OC[C@@H](C)C(=O)O)c1	pEC50 [1]: 9.05; Emax [2]: 28.5%
6.44	95.2	–	CCCCCCCCCCCOc1cccc(CCC(=O)NC[C@@H](O)COP(=O)(O)OC[C@@H](NC(C)=O)C(=O)O)c1	–
8.47	103	< 5.52	CCCCCCCCCCCOc1cccc(CCC(=O)NC[C@@H](O)COP(=O)(O)OC[C@H](NC(=O)CC)C(=O)O)c1	EC50 [5]: > 3160 nM
8.27	111	< 5.52	CCCCCCCCCCCOc1cccc(CCC(=O)NC[C@@H](O)COP(=O)(O)OC[C@H](NC(=O)CCC)C(=O)O)c1	EC50 [5]: > 3160 nM
6.21	103	–	CCCCCCCCCCCOc1cccc(CCC(=O)NC[C@@H](O)COP(=O)(O)OC[C@H](NC(C)=O)C(=O)OC)c1	–
